Reference: ChEMBL document CHEMBL1773060, “Two-step synthesis of novel, bioactive derivatives of the ubiquitous cofactor nicotinamide adenine dinucleotide (NAD)” (J Med Chem, 2011)
Calls of active or inactive are those of the source. The rule behind the calls is not given here.

Columns and labels:
[1] = molecular target: T1, NAD-dependent protein deacetylase sirtuin-2 (Homo sapiens) (UniProt Q8IXJ6); assay: Inhibition of human recombinant N-terminally His6-tagged SIRT2 at 50 uM after 4 hrs by homogeneous fluorescent deacetylase assay
T1 sequence (whole entry): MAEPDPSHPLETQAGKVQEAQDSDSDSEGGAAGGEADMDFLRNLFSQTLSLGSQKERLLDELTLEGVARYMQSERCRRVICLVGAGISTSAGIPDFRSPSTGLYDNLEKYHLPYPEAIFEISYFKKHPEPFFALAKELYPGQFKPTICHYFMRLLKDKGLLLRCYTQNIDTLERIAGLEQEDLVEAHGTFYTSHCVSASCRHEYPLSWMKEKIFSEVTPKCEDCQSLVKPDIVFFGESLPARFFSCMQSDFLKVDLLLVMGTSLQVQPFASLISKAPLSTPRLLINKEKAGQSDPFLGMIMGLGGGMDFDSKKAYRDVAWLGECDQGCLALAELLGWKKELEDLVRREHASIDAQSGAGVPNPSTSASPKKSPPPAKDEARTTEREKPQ

[2] = molecular target: T2, NAD-dependent protein deacetylase sirtuin-1 (Homo sapiens) (UniProt Q96EB6); assay: Inhibition of human recombinant GST-tagged SIRT1 at 50 uM after 4 hrs by homogeneous fluorescent deacetylase assay
T2 sequence (whole entry): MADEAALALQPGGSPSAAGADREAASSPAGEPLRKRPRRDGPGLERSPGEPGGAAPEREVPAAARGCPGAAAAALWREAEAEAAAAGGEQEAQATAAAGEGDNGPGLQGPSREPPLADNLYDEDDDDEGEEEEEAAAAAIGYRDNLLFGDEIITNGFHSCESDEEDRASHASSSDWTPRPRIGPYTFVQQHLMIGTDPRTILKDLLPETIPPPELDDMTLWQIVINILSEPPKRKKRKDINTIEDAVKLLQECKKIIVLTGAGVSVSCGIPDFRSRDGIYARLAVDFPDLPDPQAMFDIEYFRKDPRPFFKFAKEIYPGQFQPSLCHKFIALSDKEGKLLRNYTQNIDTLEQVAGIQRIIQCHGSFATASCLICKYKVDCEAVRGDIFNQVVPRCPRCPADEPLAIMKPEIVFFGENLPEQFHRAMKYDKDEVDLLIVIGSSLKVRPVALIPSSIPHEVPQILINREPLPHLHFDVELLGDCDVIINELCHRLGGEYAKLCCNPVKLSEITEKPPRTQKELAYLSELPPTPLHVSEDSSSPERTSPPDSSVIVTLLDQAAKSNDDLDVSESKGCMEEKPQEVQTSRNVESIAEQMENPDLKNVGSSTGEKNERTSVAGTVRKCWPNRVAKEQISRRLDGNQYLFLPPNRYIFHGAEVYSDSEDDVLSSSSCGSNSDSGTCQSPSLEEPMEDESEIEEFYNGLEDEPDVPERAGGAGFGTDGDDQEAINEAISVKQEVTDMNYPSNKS

[3] = molecular target: T1, NAD-dependent protein deacetylase sirtuin-2 (Homo sapiens); assay: Activity at human recombinant GST-tagged SIRT2 assessed as conversion of […] at 500 uM by fluorescence-based assay; details: in the assay text read “His6-tagged” for “GST-tagged”
Procedure, shortened: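 Analogues, with NAD for comparison, were supplied at 500 μM as cosubstrate in place of NAD, in 8.3% (v/v) DMSO. Reaction used Z-(Ac)Lys-AMC (10.5 μM), 4 h at 37 °C. Trypsin/nicotinamide development followed, then fluorescence at ex 390/em 460 nm. Conversion compared against a blank without cofactor.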

[4] = molecular target: T2, NAD-dependent protein deacetylase sirtuin-1 (Homo sapiens); assay: Activity at human recombinant GST-tagged SIRT1 assessed as conversion of acetyllysine substrate to 7-amino-4-methylcoumarin at 500 uM by fluorescence-based assay

SMILES | inhibition [1] | inhibition [2] | Activity [3] | Activity [4]
Nc1ncnc2c1nc(-c1ccccc1)n2[C@@H]1O[C@H](CO)[C@@H](O)[C@H]1O | < 10% | < 10% | – | –
Nc1ncnc2c1nc(Br)n2[C@@H]1O[C@H](COP(=O)(O)O)[C@@H](O)[C@H]1O | < 10% | < 10% | – | –
COc1ccc(-c2nc3c(N)ncnc3n2[C@@H]2O[C@H](COP(=O)(O)OP(=O)([O-])OC[C@H]3O[C@@H]([n+]4cccc(C(N)=O)c4)[C@H](O)[C@@H]3O)[C@@H](O)[C@H]2O)cc1 | – | 18% | – | –
Nc1ncnc2c1nc(Br)n2[C@@H]1O[C@H](CO)[C@@H](O)[C@H]1O | 16% | < 10% | – | –
Cc1ccc(-c2nc3c(N)ncnc3n2[C@@H]2O[C@H](COP(=O)(O)OP(=O)([O-])OC[C@H]3O[C@@H]([n+]4cccc(C(N)=O)c4)[C@H](O)[C@@H]3O)[C@@H](O)[C@H]2O)cc1 | – | 20% | – | –

Further lines, results first:

inhibition [1] | inhibition [2] | Activity [3] | Activity [4] | SMILES
– | 31% | – | – | NC(=O)c1ccc[n+]([C@@H]2O[C@H](COP(=O)([O-])OP(=O)(O)OC[C@H]3O[C@@H](n4c(Br)nc5c(N)ncnc54)[C@H](O)[C@@H]3O)[C@@H](O)[C@H]2O)c1
35% | 16% | – | – | NC(=O)c1ccc[n+]([C@@H]2O[C@H](COP(=O)([O-])OP(=O)(O)OC[C@H]3O[C@@H](n4c(-c5ccco5)nc5c(N)ncnc54)[C@H](O)[C@@H]3O)[C@@H](O)[C@H]2O)c1
– | 17% | Active | Active | NC(=O)c1ccc[n+]([C@@H]2O[C@H](COP(=O)([O-])OP(=O)(O)OC[C@H]3O[C@@H](n4c(-c5ccccc5)nc5c(N)ncnc54)[C@H](O)[C@@H]3O)[C@@H](O)[C@H]2O)c1
– | 30% | – | – | NC(=O)c1ccc[n+]([C@@H]2O[C@H](COP(=O)([O-])OP(=O)(O)OC[C@H]3O[C@@H](n4c(-c5ccc(Cl)cc5)nc5c(N)ncnc54)[C@H](O)[C@@H]3O)[C@@H](O)[C@H]2O)c1
